Values after ≈ are worked out from the molar mass of the structure shown.
Columns and labels:
Assay type in all cases: functional
[1] = test system: Staphylococcus aureus; experiment: Antimicrobial activity against Staphylococcus aureus after 16 to 18 hrs by serial dilution method
How it was run: (§1)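 Serial dilutions of each compound, each inoculated with one standard drop of the prepared test culture. Incubation was 16–18 h at 37 °C. MIC was read as the highest dilution giving clear fluid with no turbidity.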

[2] = test system: Bacillus subtilis; experiment: Antimicrobial activity against Bacillus subtilis after 16 to 18 hrs by serial dilution method; how it was run: as §1
[3] = test system: Escherichia coli; experiment: Antimicrobial activity against Escherichia coli after 16 to 18 hrs by serial dilution method; how it was run: as §1
[4] = test system: Pseudomonas aeruginosa; experiment: Antimicrobial activity against Pseudomonas aeruginosa after 16 to 18 hrs by serial dilution method; how it was run: as §1
[5] = test system: Candida albicans; experiment: Antimicrobial activity against Candida albicans after 16 to 18 hrs by serial dilution method; how it was run: as §1

COc1ccc(-c2nnc(-c3cc(Cl)ccc3Br)o2)c(F)c1
MIC [1]: 6 µg/mL (≈ 15.6 µM)
MIC [2]: 6 µg/mL (≈ 15.6 µM)
MIC [3]: 6 µg/mL (≈ 15.6 µM)
MIC [4]: 6 µg/mL (≈ 15.6 µM)
MIC [5]: 3 µg/mL (≈ 7.82 µM)

COc1ccc(-c2nnc(-c3cnc4ccccc4c3)o2)c(F)c1
MIC [1]: 6 µg/mL (≈ 18.7 µM)
MIC [2]: 6 µg/mL (≈ 18.7 µM)
MIC [3]: 6 µg/mL (≈ 18.7 µM)
MIC [4]: 6 µg/mL (≈ 18.7 µM)
MIC [5]: 6 µg/mL (≈ 18.7 µM)

COc1ccc(-c2nnc(-c3cc(C)on3)o2)c(F)c1
MIC [1]: 12.5 µg/mL (≈ 45.4 µM)
MIC [2]: 12.5 µg/mL (≈ 45.4 µM)
MIC [3]: 6 µg/mL (≈ 21.8 µM)
MIC [4]: 6 µg/mL (≈ 21.8 µM)
MIC [5]: 3 µg/mL (≈ 10.9 µM)

COc1ccc(-c2nnc(-c3ccc([N+](=O)[O-])c(F)c3)o2)c(F)c1
MIC [1]: 6 µg/mL (≈ 18 µM)
MIC [2]: 6 µg/mL (≈ 18 µM)
MIC [3]: 6 µg/mL (≈ 18 µM)
MIC [4]: 6 µg/mL (≈ 18 µM)
MIC [5]: 6 µg/mL (≈ 18 µM)

COc1ccc(-c2nnc(-c3cccc(Br)c3C)o2)c(F)c1
MIC [1]: 6 µg/mL (≈ 16.5 µM)
MIC [2]: 6 µg/mL (≈ 16.5 µM)
MIC [3]: 3 µg/mL (≈ 8.26 µM)
MIC [4]: 3 µg/mL (≈ 8.26 µM)
MIC [5]: 6 µg/mL (≈ 16.5 µM)

COc1ccc(-c2nnc(-c3ccc(F)c(F)c3F)o2)c(F)c1
MIC [1]: 6 µg/mL (≈ 18.5 µM)
MIC [2]: 6 µg/mL (≈ 18.5 µM)
MIC [3]: 3 µg/mL (≈ 9.25 µM)
MIC [4]: 3 µg/mL (≈ 9.25 µM)
MIC [5]: 6 µg/mL (≈ 18.5 µM)

COc1ccc(-c2nnc(-c3ccccc3C(F)(F)F)o2)c(F)c1
MIC [1]: 6 µg/mL (≈ 17.7 µM)
MIC [2]: 6 µg/mL (≈ 17.7 µM)
MIC [3]: 6 µg/mL (≈ 17.7 µM)
MIC [4]: 6 µg/mL (≈ 17.7 µM)
MIC [5]: 6 µg/mL (≈ 17.7 µM)

COc1ccc(-c2nnc(-c3c([N+](=O)[O-])ccc(F)c3F)o2)c(F)c1
MIC [1]: 6 µg/mL (≈ 17.1 µM)
MIC [2]: 6 µg/mL (≈ 17.1 µM)
MIC [3]: 12.5 µg/mL (≈ 35.6 µM)
MIC [4]: 6 µg/mL (≈ 17.1 µM)
MIC [5]: 6 µg/mL (≈ 17.1 µM)

COc1ccc(-c2nnc(-c3ccc(F)cc3)o2)c(F)c1
MIC [1]: 6 µg/mL (≈ 20.8 µM)
MIC [2]: 6 µg/mL (≈ 20.8 µM)
MIC [3]: 12.5 µg/mL (≈ 43.4 µM)
MIC [4]: 6 µg/mL (≈ 20.8 µM)
MIC [5]: 6 µg/mL (≈ 20.8 µM)

COc1ccc(-c2nnc(-c3cc(F)cc(F)c3)o2)c(F)c1
MIC [1]: 6 µg/mL (≈ 19.6 µM)
MIC [2]: 6 µg/mL (≈ 19.6 µM)
MIC [3]: 6 µg/mL (≈ 19.6 µM)
MIC [4]: 6 µg/mL (≈ 19.6 µM)
MIC [5]: 6 µg/mL (≈ 19.6 µM)

COc1ccc(-c2nnc(-c3cccc(C#N)c3)o2)c(F)c1
MIC [1]: 6 µg/mL (≈ 20.3 µM)
MIC [2]: 6 µg/mL (≈ 20.3 µM)
MIC [3]: 6 µg/mL (≈ 20.3 µM)
MIC [4]: 6 µg/mL (≈ 20.3 µM)
MIC [5]: 6 µg/mL (≈ 20.3 µM)

COc1ccc(-c2nnc(-c3cccc(C)c3C)o2)c(F)c1
MIC [1]: 6 µg/mL (≈ 20.1 µM)
MIC [2]: 6 µg/mL (≈ 20.1 µM)
MIC [3]: 6 µg/mL (≈ 20.1 µM)
MIC [4]: 12.5 µg/mL (≈ 41.9 µM)
MIC [5]: 6 µg/mL (≈ 20.1 µM)

COc1ccc(-c2nnc(-c3ccc(Cl)nc3)o2)c(F)c1
MIC [1]: 12.5 µg/mL (≈ 40.9 µM)
MIC [2]: 6 µg/mL (≈ 19.6 µM)
MIC [3]: 6 µg/mL (≈ 19.6 µM)
MIC [4]: 12.5 µg/mL (≈ 40.9 µM)
MIC [5]: 6 µg/mL (≈ 19.6 µM)

OC(Cn1cncn1)(Cn1cncn1)c1ccc(F)cc1F [FLUCONAZOLE]
MIC [5]: 6 µg/mL (≈ 19.6 µM)

NC(=O)N/N=C/c1ccc([N+](=O)[O-])o1 [NITROFURAZONE]
MIC [1]: 12.5 µg/mL (≈ 63.1 µM)
MIC [2]: 12.5 µg/mL (≈ 63.1 µM)
MIC [3]: 6 µg/mL (≈ 30.3 µM)
MIC [4]: 12.5 µg/mL (≈ 63.1 µM)

Reference: ChEMBL document CHEMBL1154831, “Synthesis, characterization and biological activity of some new 1,3,4-oxadiazole bearing 2-flouro-4-methoxy phenyl moiety” (2010)
